CHO parental Ca: counter-screen: ATP calcium response change in parental CHO cells. inhibition, % at 5.6 µM. parental CHO-K1, ATP-induced calcium, Fluo-8 fluorescence. 0.63% of 330,000 active;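 active = inhibition above that plate's mean sample inhibition plus 3 SD, cut at about 26% in these data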
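Measured by: calcium-sensitive Fluo-8 fluorescence / Test system: CHO parental line / Controls: ATP-challenged DMSO wells low, unchallenged DMSO wells high / Measure: % inhibition / Compound: single nominal dose of 5.6 µM per compound / Replicates: single well per compound, no replicates / Reagent: ATP as calcium-mobilizing challenge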
TRPML3 ag: human mucolipin-3 channel agonism. HEK293 TRPML3-YFP, Fluo-8 calcium fluorescence; 100% = the carbachol control signal. activation, % at 3 µM. 0.29% of 220,000 active. AID 1448;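 active = activation above its plate's cutoff, the mean activation of the plate's test wells plus 3 SD, cut at about 12% in these data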
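system = HEK293 cells stably carrying human TRPML3-YFP | doses = one concentration, 3 µM nominal, 0.3% DMSO | timing = dye loading 1 h 37 °C then 30 min ambient, 125 s read | detection = Fluo-8 calcium dye fluorescence, ex 470-495, em 515-575 nm | benchmarks = high control carbachol 87 µM, low control DMSO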
OX1R antag-1: antagonists of human orexin 1 receptor (OX1R); inhibition, % at 6.6 µM; OX1R-expressing cells, FRET antagonist read-out; 1.8% of 330,000 active; in the data active = inhibition mostly above about 38%, no sharp cut-off; inactive = mostly below about 40%
TRPN1 ag: agonists of zebrafish TRPN1 channel | 0.18% of 220,000 active | activation, % at 3 µM | HEK293 zebrafish TRPN1-YFP, Fluo-8 calcium fluorescence; 100% = response to 87 µM carbachol;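 active = activation above its plate's cutoff, the mean activation of test wells on that plate plus 3 SD, cut at about 19% in these data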
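Material: zebrafish TRPN1-YFP in HEK293 cells. Doses: one dose of 3 µM, 0.3% DMSO. Incubation: dye 1 h 37 °C plus 30 min RT. Measured by: intracellular calcium fluorescence with Fluo-8.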
OX1R antag-2: human HCRTR1 antagonism | O43613 | CHO/OX1R cells, Fluo-8 calcium fluorescence, orexin A | inhibition, % at 5 µM | 0.43% of 330,000 active;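 active = inhibition above its plate's threshold, mean inhibition of all tested compounds on the plate plus 3 SD, cut at about 37% in these data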
GPR7 antagonist: blocks human GPR7 receptor signaling | inhibition, % at 4.4 µM | P48145 | 1.1% of 290,000 active | GPR7-expressing cells, fluorescence antagonist assay; in the data active = inhibition above about 16%, passing the limit was not always enough;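 also: cells stimulated with the agonist NPW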
Target sequence (P48145 whole entry, looked up): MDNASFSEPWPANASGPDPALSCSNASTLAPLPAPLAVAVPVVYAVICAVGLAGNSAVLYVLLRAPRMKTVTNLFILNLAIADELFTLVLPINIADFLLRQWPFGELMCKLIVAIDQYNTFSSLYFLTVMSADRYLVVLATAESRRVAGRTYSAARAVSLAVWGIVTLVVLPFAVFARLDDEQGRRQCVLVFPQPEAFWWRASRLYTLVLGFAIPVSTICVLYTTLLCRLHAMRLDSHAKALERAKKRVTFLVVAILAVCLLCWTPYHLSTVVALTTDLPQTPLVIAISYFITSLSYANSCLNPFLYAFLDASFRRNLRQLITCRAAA
OX1R Ca confirm: confirmation of human orexin 1 receptor antagonists; shares compounds with OX1R antag-2; CHO/OX1R cells, orexin A calcium Fluo-8 fluorescence; inhibition, % at 5 µM; 38% of 1,100 active; AID 492963; in the data active = inhibition above about 29%
CHO Ca counter: signal in parental CHO cells, OX1R antagonist counter-screen. shares compounds with OX1R antag-2. parental CHO-K1, ATP-induced calcium, Fluo-8 fluorescence. inhibition, % at 5.6 µM. 9.3% of 1,100 active. AID 492965;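 active = inhibition above a per-plate limit, the mean inhibition of that plate's test compounds plus 3 SD, cut at about 25% in these data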
OX1R HTRF confirm: confirmation of human orexin 1 receptor antagonists, HTRF format | shares compounds with OX1R antag-1 | OX1R-expressing cells, HTRF antagonist assay | inhibition, % at 6.6 µM | 49% of 1,800 active; in the data active = inhibition above about 55%;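 also: CHO cells expressing OX1R stimulated with orexin A at about EC80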
CHO-K1 HTRF: counter-screen for OX1R antagonists: effect in parental CHO-K1 cells. HTRF counterscreen. shares compounds with OX1R antag-1. 48% of 1,800 active. inhibition, % at 6.6 µM; in the data active = inhibition above about 17%
A number is an active result; – = inactive; · = no result given. Most compounds without a hit are left out; they make up all but 3.2% or so of the library.

SMILES	CHO parental Ca	TRPML3 ag	OX1R antag-1	TRPN1 ag	OX1R antag-2	GPR7 antagonist	OX1R Ca confirm	CHO Ca counter	OX1R HTRF confirm	CHO-K1 HTRF
Cc1ccc(/C=N/NC(=O)c2nnn(-c3nonc3N)c2CN(C)c2ccccc2)s1	–	·	78.9	·	–	–	–	–	85.8	–
Cc1c(Cl)cccc1NC(=O)N1CCCN(c2nc(-c3ccccc3)ns2)CC1	–	–	79.8	–	–	–	–	–	–	–
COc1ccc(CN(CC(O)COCc2ccccc2)S(=O)(=O)c2ccccc2Br)cc1OC (stereo unspecified)	–	·	46.2	·	54.6	·	–	–	68.1	–
COc1ccc(CNC(=O)c2nnn(Cc3ccc(OC)cc3)c2N)cc1	–	–	–	–	–	–	·	·	·	·
O=C(Nc1cccnc1Oc1ccc(Cl)cc1)c1cccc2ccccc12	–	–	–	–	–	–	·	·	·	·
COCCn1c(CN2CCc3ccccc3C2)nc2c1c(=O)n(C)c(=O)n2C	–	–	–	–	–	–	·	·	·	·
COc1ccc(NC(=O)CSc2ccc(-c3cccs3)nn2)c(OC)c1	–	–	–	–	–	–	·	·	·	·
O=C(CSc1cn(CCNC(=O)c2ccc3ccccc3c2)c2ccccc12)NCc1ccco1	–	–	–	–	–	–	–	–	·	·
Cc1c(C(=O)Nc2ccc(N3CCOCC3)cc2)oc2ccccc12	–	–	99.7	–	73.2	–	73.4	–	90.1	–
CCN(CC)c1ccc(NC(=O)Cn2c(C(C)NC(=O)c3ccccc3)nc3ccccc32)cc1 (stereo unspecified)	–	–	92.7	–	53.7	–	61.5	–	88.2	–
CCSc1nnc(NC(=O)CSc2nc3c(c(=O)n2-c2ccccc2OC)SCC3)s1	–	–	35.7	–	–	–	–	–	75.8	–
Cn1c(O)c(/C=C2\C=NN=C2c2ccccc2)sc1=S	–	–	38.6	–	40.7	–	–	–	–	–
Cc1cccc(NC(=O)NNC(=O)c2cc(-c3ccccc3Cl)nc3ccccc23)c1	–	–	82.8	–	44.1	–	37.9	–	91.8	–
COc1ccccc1C1CC(c2ccc(F)cc2)Nc2ncnn21 (stereo unspecified)	–	–	–	–	–	–	·	·	·	·
CCCCn1c(=N)n(CC(O)COc2ccccc2)c2ccccc21 (stereo unspecified)	–	–	–	–	–	–	·	·	·	·
O=C(CSc1nc2ccc(Cl)cc2[nH]1)N1CCN(C(=O)c2ccco2)CC1	–	–	–	–	–	–	·	·	·	·
O=C(CSCc1cccc(CSCC(=O)Nc2ccc3ccccc3c2)n1)Nc1ccc2ccccc2c1	–	–	–	–	–	–	30.5	–	·	·
O=C(COC(=O)c1cc(-c2ccc(Cl)s2)nc2ccccc12)NCc1ccco1	–	–	56.1	–	–	–	–	–	74.2	–
NS(=O)(=O)c1ccc(CCNC(=O)CC(c2ccccc2)c2ccccc2)cc1	–	·	–	·	–	–	·	·	·	·
COc1ccc(C(=O)C2CCCN(C(=O)c3ccoc3C)C2)cc1F (stereo unspecified)	–	–	–	–	–	–	·	·	·	·
Cc1nonc1OCCNc1ccc([N+](=O)[O-])cc1	–	–	–	–	–	–	·	·	·	·
COCCNC(=O)C(c1ccc(C)cc1)N(Cc1ccccc1)C(=O)CCC(=O)Nc1ccccn1 (stereo unspecified)	–	·	72.2	·	–	–	39.5	–	88.4	–
Cc1ccc(-c2nc(CN(C)C3CCOC3)c(C)o2)s1 (stereo unspecified)	–	–	–	–	–	–	·	·	·	·

Bioassay records deposited in PubChem by The Scripps Research Institute Molecular Screening Center.
